Results taken from ChEMBL document CHEMBL4052674, “Discovery of novel quinazoline-2,4(1H,3H)-dione derivatives as potent PARP-2 selective inhibitors” (Bioorg Med Chem, 2017).
pIC50: −log10 of the molar value.

How the values were obtained:
[1] = biological target: Poly [ADP-ribose] polymerase 2 (Homo sapiens, UniProt Q9UGN5); assay: Inhibition of recombinant human PARP-2 expressed in Escherichia coli BL21 (DE3) using sheared DNA as substrate in presence of biotinylated NAD after 1 hr by ELISA
[2] = biological target: Poly [ADP-ribose] polymerase 1 (Homo sapiens, UniProt P09874); assay: Inhibition of recombinant human PARP-1 expressed in Escherichia coli BL21 (DE3) using sheared DNA as substrate in presence of biotinylated NAD after 1 hr by ELISA
Sequence of Poly [ADP-ribose] polymerase 1 (P09874 whole entry): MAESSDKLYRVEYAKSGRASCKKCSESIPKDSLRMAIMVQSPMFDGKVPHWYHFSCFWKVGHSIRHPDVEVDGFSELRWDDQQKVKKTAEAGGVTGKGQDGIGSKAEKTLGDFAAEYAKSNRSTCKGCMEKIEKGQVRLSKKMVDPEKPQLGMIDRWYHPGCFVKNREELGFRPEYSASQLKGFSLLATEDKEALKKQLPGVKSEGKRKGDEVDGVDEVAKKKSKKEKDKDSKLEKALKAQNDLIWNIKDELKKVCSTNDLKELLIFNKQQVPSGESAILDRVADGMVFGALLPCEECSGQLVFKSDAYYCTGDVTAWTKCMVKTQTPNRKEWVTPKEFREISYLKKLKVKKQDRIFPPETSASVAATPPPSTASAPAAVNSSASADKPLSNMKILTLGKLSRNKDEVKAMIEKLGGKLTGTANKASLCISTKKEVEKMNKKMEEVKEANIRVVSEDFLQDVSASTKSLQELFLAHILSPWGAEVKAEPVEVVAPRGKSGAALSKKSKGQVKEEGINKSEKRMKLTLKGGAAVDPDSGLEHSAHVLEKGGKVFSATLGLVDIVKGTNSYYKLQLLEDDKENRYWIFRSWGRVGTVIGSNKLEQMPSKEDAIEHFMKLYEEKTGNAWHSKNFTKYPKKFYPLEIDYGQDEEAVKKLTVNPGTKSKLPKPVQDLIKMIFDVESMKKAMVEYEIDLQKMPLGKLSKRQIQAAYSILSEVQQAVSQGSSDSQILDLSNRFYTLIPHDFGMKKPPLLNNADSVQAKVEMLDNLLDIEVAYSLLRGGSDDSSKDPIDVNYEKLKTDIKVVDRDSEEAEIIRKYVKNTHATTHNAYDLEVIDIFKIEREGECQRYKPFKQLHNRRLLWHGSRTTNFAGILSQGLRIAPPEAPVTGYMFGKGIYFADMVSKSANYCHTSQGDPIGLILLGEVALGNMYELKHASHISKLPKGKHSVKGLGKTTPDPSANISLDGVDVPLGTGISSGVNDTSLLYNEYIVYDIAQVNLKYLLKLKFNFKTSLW

Homo sapiens = organism: Homo sapiens; assay: Selectivity index, ratio of IC50 for recombinant human PARP-1 expressed in Escherichia coli BL21 (DE3) to IC50 for recombinant human PARP-2 expressed in Escherichia coli BL21 (DE3)
Procedure, shortened: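 Human recombinant PARP-1 and PARP-2, expressed from plasmid and purified, were tested for inhibition of enzyme activity by ELISA and by chemical quantitation of NAD⁺. IC50 for each isoform was averaged from two or three independent experiments. The selectivity value is the ratio of the PARP-1 IC50 to the PARP-2 IC50.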

Sequence of Poly [ADP-ribose] polymerase 2 (Q9UGN5 whole entry): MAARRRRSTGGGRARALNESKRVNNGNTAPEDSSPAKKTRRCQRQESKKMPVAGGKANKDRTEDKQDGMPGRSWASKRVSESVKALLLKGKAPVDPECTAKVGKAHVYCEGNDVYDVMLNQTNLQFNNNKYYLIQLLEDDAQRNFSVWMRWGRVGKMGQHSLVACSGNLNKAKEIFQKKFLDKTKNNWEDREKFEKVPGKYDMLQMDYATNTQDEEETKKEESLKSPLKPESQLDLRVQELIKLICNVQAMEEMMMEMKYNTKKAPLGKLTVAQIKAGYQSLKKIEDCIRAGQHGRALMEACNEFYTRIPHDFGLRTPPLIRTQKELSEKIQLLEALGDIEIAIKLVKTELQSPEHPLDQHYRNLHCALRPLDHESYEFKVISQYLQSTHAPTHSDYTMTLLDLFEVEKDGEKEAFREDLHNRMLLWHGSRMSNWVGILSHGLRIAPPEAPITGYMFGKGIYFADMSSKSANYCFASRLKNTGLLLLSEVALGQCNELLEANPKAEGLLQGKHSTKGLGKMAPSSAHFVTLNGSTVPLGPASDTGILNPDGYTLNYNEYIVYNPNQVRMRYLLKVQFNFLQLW

Row | pIC50 [1] | pIC50 [2] | Ratio IC50 (Homo sapiens) | Compound
1 | 8.07 | 7.40 | 4.6 | CC(C)(C)OC(=O)N1CC[C@H](C(=O)Nc2cc(Cn3c(=O)[nH]c(=O)c4ccccc43)cnc2F)C1
2 | 8.35 | 7.27 | 12 | O=C(Nc1cc(Cn2c(=O)[nH]c(=O)c3ccccc32)cnc1F)[C@H]1CCN(C(=O)C2CC2)C1
3 | < 7.00 | < 7.00 |  | CC(C)(C)OC(=O)N1CC[C@H](C(=O)Nc2cc(Cn3c(=O)[nH]c(=O)c4ccccc43)cnc2Br)C1
4 | < 7.00 | < 7.00 |  | CC(C)(C)OC(=O)N1CC[C@H](C(=O)Nc2cc(Cn3c(=O)[nH]c(=O)c4ccccc43)ccc2[N+](=O)[O-])C1
5 | 8.39 | 7.03 | 22.8 | O=C(Nc1cc(Cn2c(=O)[nH]c(=O)c3ccccc32)cnc1F)[C@H]1CCN(c2ccccc2)C1
6 | < 7.00 | < 7.00 |  | O=C(Nc1cc(Cn2c(=O)[nH]c(=O)c3ccccc32)ccc1Br)[C@H]1CCNC1
7 | < 7.00 | < 7.00 |  | CC(C)(C)OC(=O)N1CC[C@H](C(=O)Nc2cncc(Cn3c(=O)[nH]c(=O)c4ccccc43)c2)C1
8 | 8.04 | 8.21 | 0.7 | CC(C)(C)OC(=O)N1CC[C@H](C(=O)Nc2cc(Cn3c(=O)[nH]c(=O)c4ccccc43)ccc2Cl)C1
9 | 9.00 | 8.85 | 1.8 | O=C(Nc1cc(Cn2c(=O)[nH]c(=O)c3ccccc32)cnc1F)[C@H]1CCN(CCC2CC2)C1
10 | 8.44 | 8.24 | 1.6 | O=C(Nc1cc(Cn2c(=O)[nH]c(=O)c3ccccc32)cnc1F)[C@H]1CCN(CC2CC2)C1
11 | < 7.00 | < 7.00 |  | CC(C)(C)OC(=O)N1CC[C@H](C(=O)Nc2cc(Cn3c(=O)[nH]c(=O)c4ccccc43)ccc2O)C1
12 | 7.94 | 6.33 | 40.6 | O=C(Nc1cc(Cn2c(=O)[nH]c(=O)c3ccccc32)cnc1F)[C@H]1CCN(CC(F)(F)F)C1
13 | < 7.00 | < 7.00 |  | O=C(Nc1cc(Cn2c(=O)[nH]c(=O)c3ccccc32)ccc1[N+](=O)[O-])[C@H]1CCNC1
14 | 8.24 | 7.21 | 10.7 | O=C(Nc1cc(Cn2c(=O)[nH]c(=O)c3ccccc32)cnc1F)[C@H]1CCN(Cc2ccncc2)C1
15 | < 7.00 | < 7.00 |  | CC(C)(C)OC(=O)N1CC[C@H](C(=O)Nc2cc(Cn3c(=O)[nH]c(=O)c4ccccc43)ccc2N)C1
16 | 7.17 | 6.46 | 5.1 | CC(C)(C)OC(=O)N1CC[C@H](C(=O)Nc2cc(Cn3c(=O)[nH]c(=O)c4ccccc43)ccc2Br)C1
17 | 8.54 | 8.51 | 1 | O=C(Nc1cc(Cn2c(=O)[nH]c(=O)c3ccccc32)cnc1F)[C@H]1CCN(CCC(F)(F)F)C1
18 | < 7.00 | < 7.00 |  | O=C(Nc1cc(Cn2c(=O)[nH]c(=O)c3ccccc32)ccc1Cl)[C@H]1CCNC1
19 | 6.66 | 8.00 | 0.04 | O=C(Nc1cncc(Cn2c(=O)[nH]c(=O)c3ccccc32)c1)[C@H]1CCNC1
20 | 7.91 | 6.63 | 19 | CC(C)(C)OC(=O)N1CC[C@H](C(=O)Nc2cc(Cn3c(=O)[nH]c(=O)c4ccccc43)cnc2Cl)C1
21 | 7.92 | 7.09 | 6.8 | O=C(Nc1cc(Cn2c(=O)[nH]c(=O)c3ccccc32)cnc1F)[C@H]1CCN(C2CCC(F)(F)CC2)C1
22 | 8.27 | 7.88 | 2.5 | O=C(Nc1cc(Cn2c(=O)[nH]c(=O)c3ccccc32)cnc1F)[C@H]1CCN(Cc2ccccc2)C1

Row | Compound | pIC50 [1] | pIC50 [2] | Ratio IC50 (Homo sapiens)
23 | O=C(Nc1cc(Cn2c(=O)[nH]c(=O)c3ccccc32)cnc1Cl)[C@H]1CCNC1 | 7.40 | 6.76 | 4.4
24 | O=C(Nc1cc(Cn2c(=O)[nH]c(=O)c3ccccc32)cnc1F)[C@H]1CCNC1 | 7.10 | 7.86 | 0.18
25 | O=C(Nc1cc(Cn2c(=O)[nH]c(=O)c3ccccc32)cnc1Br)[C@H]1CCNC1 | < 7.00 | < 7.00 | 
